Only a selection was taken, and hits are over-represented in it overall.
Apaf-1 act = activators of human Apaf-1 apoptosome. O14727. activity change, negative = activation, % at 20 µM. hit rate 0.31% among 330,000. Apaf-1 apoptosome caspase-3 activation, DEVD-Rh110 fluorescence; active compounds read low. AID 489031;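 active means activity change at or below -40% at 20 µM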
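Assay system – biochemical Apaf-1 apoptosome reconstitution · Medium – 20 mM HEPES buffer, pH 7.5, containing CHAPS and BSA · Incubation – 30 min preincubation, 50 min reaction, room temperature · Measured by – Caspase-3-released Rh110 fluorescence, 540 nm emission, 480 nm excitation · Read-out – Caspase-3 cleavage activity downstream of Apaf-1 activation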
Rh110 act interf = counter-screen for Apaf-1 activators: fluorescence interference; fluorescence interference (activity change), % at 20 µM, hits read low; 980 tested, under 10 active; shares compounds with Apaf-1 act; AID 504616; Rh110 fluorescence interference, quenched caspase reaction, Ex480/Em540;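 active means mean activity change at or below -40% when tested at 20 µM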
Apaf-1 act conf = Apaf-1 (human) activation, single-dose confirmed; hit rate 5% among 980; AID 504617; activity change, negative = activation, % at 20 µM; shares compounds with Apaf-1 act; reconstituted apoptosome caspase-3 activity, DEVD-Rh110 fluorescence; active compounds read low;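 active means mean activity change at or below -40%, meaning activation of 40% or more, at 20 µM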
Fluor interf act = counter-screen for Apaf-1 activators: fluorescence interference, dose response | shares compounds with Apaf-1 act | fluorescence interference counterscreen, Apaf-1 activator assay | EC50, µM | 55 tested, under 10 active; call rule not given here
Of the large screens only hits and unclear results are named; the others gave an inactive call (follow-up assays come after a bar, where shown).

CC1=NN(c2ccccc2)C(=O)/C1=C\c1ccc(Oc2ccc([N+](=O)[O-])cc2[N+](=O)[O-])cc1	none
Cn1cc([N+](=O)[O-])c(C(=O)NNC(=O)c2ccc([N+](=O)[O-])cc2Cl)n1	Apaf-1 act -161 | Rh110 act interf inactive | Apaf-1 act conf inactive
Cc1nc2ccc(Cl)cc2c(-c2ccccc2Cl)c1CC(=O)O	Apaf-1 act -42 | Rh110 act interf inactive | Apaf-1 act conf inactive
Cc1cc(NC(=O)CCCn2nc([N+](=O)[O-])c(Br)c2C)no1	none
COc1ccc(-n2c3nc4ccccc4nc3c3c(=N)oc(C)nc32)cc1	none
CNS(=O)(=O)/C=C/c1ccccc1	Apaf-1 act -407 | Rh110 act interf inactive | Apaf-1 act conf inactive
COC1=C(Nc2ccccc2)C(=O)c2ccccc2C1=O	none
NC(=O)[C@H](Cc1cc2ccccc2s1)NC(=O)[C@@H]1CC2(CC(c3cccc(NC(=O)[C@@H]4CCC(=O)N4)c3)=NO2)CN1C(=O)/C=C/c1c(F)cccc1Cl (stereo partly specified)	none
CCCCn1c(=O)[nH]c(=O)c2c1nc(-c1ccc([N+](=O)[O-])cc1)n2CC	Apaf-1 act -45 | Rh110 act interf inactive | Apaf-1 act conf inactive
COC(=O)Nc1nnc(COc2ccccc2)s1	Apaf-1 act -573 | Rh110 act interf inactive | Apaf-1 act conf inactive
CCOC(=O)Cc1csc(N/C(=N/S(=O)(=O)c2ccc(Cl)cc2)c2ccccc2)n1	none
O=S(=O)(NCC(c1ccccc1)N1CCNCC1)c1ccc(Cl)cc1 (stereo unspecified)	none
C=CCN1C=C2C(=O)C(C)(OC(=O)CCC(=O)OC)C(=O)C(Br)=C2C=C1c1ccc(OC)cc1 (stereo unspecified)	none
Cc1ccc(C)c(NC(=S)NC(NC(=O)OCc2ccccc2)C(Cl)(Cl)Cl)c1 (stereo unspecified)	Apaf-1 act -41 | Rh110 act interf inactive | Apaf-1 act conf inactive
CCC1(C)NC(=O)N(CC(=O)N2CCC(Cc3ccccc3)CC2)C1=O (stereo unspecified)	none
Cn1c(=O)oc2cc(S(=O)(=O)Nc3ccccc3O)ccc21	Apaf-1 act -46.2 | Rh110 act interf inactive | Apaf-1 act conf inactive
Cc1cc(C)n(CC(C)C(=O)O)n1 (stereo unspecified)	Apaf-1 act -165 | Rh110 act interf inactive | Apaf-1 act conf -104 | Fluor interf act inactive
O=C1Nc2ccccc2N(O)N1c1cc(-c2cccc(Cl)c2)no1	Apaf-1 act -88 | Rh110 act interf inactive | Apaf-1 act conf inactive
CCN(CC(=O)NCc1cccs1)C(=O)CCCOc1ccc(C(C)(C)C)cc1	none
COc1ccccc1N1C(C)=CC(=C(C#N)c2nc3ccccc3s2)C=C1C	none
C[C@H](CCC(=O)NCC(=O)O)[C@H]1CC[C@H]2[C@@H]3[C@H](O)C[C@@H]4C[C@H](O)CC[C@]4(C)[C@H]3C[C@H](O)[C@]12C	none
OC1C(O)C(O)C(O)C(O)C1O (stereo unspecified)	none
Cc1ccc(-c2nnc(CSc3nnc(COc4cccc5ccccc45)n3-c3ccccc3)o2)cc1	none
CCOC(=O)c1ccc(NC(=S)NC(=O)c2nn(CC)cc2Br)cc1	Apaf-1 act -51 | Rh110 act interf inactive | Apaf-1 act conf inactive
CC(C)(O)C#Cc1ccc(CN2CCC(n3nccc3NC(=O)C3CC3)CC2)cc1	Apaf-1 act -79 | Rh110 act interf inactive | Apaf-1 act conf inactive
CCn1c(=NC(=O)c2ccco2)sc2cccc(F)c21	Apaf-1 act -432 | Rh110 act interf inactive | Apaf-1 act conf inactive
Cc1ccc(O)c([C@H](CCN(C(C)C)C(C)C)c2ccccc2)c1	none
O=C(O)c1cccc(-c2ccc(/C=c3/sc4nc5ccccc5n4c3=O)o2)c1	Apaf-1 act -195 | Rh110 act interf inactive | Apaf-1 act conf inactive | Fluor interf act inactive
CCN(Cc1ccccc1)C(=O)C1CCC(CNc2c(N3CCOCC3)c(=O)c2=O)CC1 (stereo unspecified)	Apaf-1 act -410 | Rh110 act interf inactive | Apaf-1 act conf inactive
CCC(CC)c1nnc(NC(=O)CN2C(=O)c3ccccc3C2=O)s1	none
O=C1CCNc2cc3ccccc3cc21	none
CCCN[C@H]1CCc2nc(N)sc2C1	none
CCC[C@@H](CN1CCC[C@H]1CN1C(N)=NC[C@@H]1Cc1ccccc1)N1C[C@@H](Cc2ccccc2)N(CCCC2CCCC2)C1=N	none
O=C(Nc1ccnn1C1CCN(C/C=C/c2ccccc2)CC1)c1ccccc1Cl	Apaf-1 act -61.3
CCN1CCN(C(=O)CN(c2cc(OC)ccc2OC)S(C)(=O)=O)CC1	Apaf-1 act -191 | Rh110 act interf inactive | Apaf-1 act conf inactive
CC/C(=C(/CC)c1ccc(O)cc1)c1ccc(O)cc1	Apaf-1 act -151.0
COc1ccc(Br)cc1C1CC(=O)N2CN(Cc3ccccc3)CSC2=C1C#N (stereo unspecified)	none
CCCOc1ccc(N)cc1N	none
O=C(Cc1cc(=O)[nH][nH]1)N/N=C/c1c(Cl)cccc1Cl	none
Cc1cccc(NC(=O)NC2CCCc3ccccc32)c1 (stereo unspecified)	Apaf-1 act -378.7 | Rh110 act interf inactive | Apaf-1 act conf inactive
CCCCC[n+]1ccn(C2=C([O-])c3ccccc3C(=O)/C2=N\S(=O)(=O)c2ccccc2)c1	none
Cc1cccc(C)c1NC(=O)Cn1cc(C=O)c2ccccc21	Apaf-1 act -251 | Rh110 act interf inactive | Apaf-1 act conf -43 | Fluor interf act inactive
C#CCOCCOCCOCCNc1nc(N2CCN(C(=O)C([C@@H](C)CC)n3cc(C(N)COC(=O)C(F)(F)F)nn3)CC2)nc(N2CCN(C(=O)[C@H](Cc3cc4ccccc4[nH]3)n3cc(C(N)CO)nn3)CC2)n1 (stereo partly specified)	none
CC(=O)[C@@H]1[C@@H]2C(=O)N(Cc3ccccc3)C(=O)[C@@H]2C2c3ccccc3C=CN21 (stereo partly specified)	none
COCCn1c(=S)[nH]c2cc(C(=O)N3CCN(c4cccc(Cl)c4)CC3)ccc2c1=O	Apaf-1 act -324 | Rh110 act interf inactive | Apaf-1 act conf inactive
Nc1cccc2cnccc12	none
COc1cccc(/C=N/NC(=O)CCn2nnc3ccccc32)c1	Apaf-1 act -70 | Rh110 act interf inactive | Apaf-1 act conf inactive
CC(Oc1ccc(Br)cc1)C(=O)NCC(C)(C)N1CCOCC1 (stereo unspecified)	none
CCN(c1ccccc1)S(=O)(=O)c1ccc(Cl)c(NC(=O)COC(=O)c2cc(O)c3ccccc3c2O)c1	none
COc1ccc(Cn2nc(-c3ccccc3)c(N3CCCCC3)cc2=O)cc1	none
COc1ccccc1C(CNC(=O)CNC(=O)c1ccccc1Cl)N1CCCC1 (stereo unspecified)	none

Screening data as filed in PubChem BioAssay.
